Experiments:
[1] = system: panel of 35 known-liability targets including GPCRs and ion channels; assay: Known-liability off-target panel; settings: 300 kinases at 1 μM and 35 known-liability targets at 10 μM
[2] = Mouse preliminary tolerability study; assay type: in vivo
Procedure, shortened: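 Dosing was oral, twice daily, for 5 days. Recorded: mortality, clinical observations (e.g. temperature to touch, posture, gait, activity), body weight and weight gain, food consumption, and gross pathology.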

[3] = Mouse pharmacokinetic study; assay type: in vivo; settings: for clearance: female, Balb/c, mouse, plasma, iv
Procedure, shortened: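 Female Balb/c mice received test compound i.v. plus p.o., either 1 and 50 mg/kg or 2 and 12.5 mg/kg (n = 3 mice per route). Some arms were pretreated with 1-aminobenzotriazole (50 mg/kg p.o., 2 h before dosing) as a cytochrome P450 inhibitor; others had none. Blood concentration–time profiles were obtained.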

TcCYP51 = TcCYP51 (Trypanosoma cruzi, UniProt Q7Z1V1); assay: Fluorescence-based Trypanosoma cruzi CYP51 inhibition assay; assay type: biochemical; settings: concentrations up to and including 100 μM
Sequence of TcCYP51 (Q7Z1V1 whole entry): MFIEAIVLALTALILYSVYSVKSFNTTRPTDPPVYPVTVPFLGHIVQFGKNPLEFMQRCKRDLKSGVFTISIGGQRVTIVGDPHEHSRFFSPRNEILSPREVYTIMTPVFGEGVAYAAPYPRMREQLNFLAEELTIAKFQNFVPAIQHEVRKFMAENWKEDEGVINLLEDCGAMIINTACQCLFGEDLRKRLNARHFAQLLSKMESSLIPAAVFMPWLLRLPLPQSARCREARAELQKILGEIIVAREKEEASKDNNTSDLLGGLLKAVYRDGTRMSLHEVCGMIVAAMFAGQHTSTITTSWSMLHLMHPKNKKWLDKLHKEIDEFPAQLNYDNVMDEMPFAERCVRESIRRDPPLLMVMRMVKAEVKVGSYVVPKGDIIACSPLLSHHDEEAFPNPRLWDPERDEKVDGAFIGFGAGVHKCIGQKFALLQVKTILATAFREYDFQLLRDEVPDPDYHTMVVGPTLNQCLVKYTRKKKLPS

[4] = system: T. cruzi strain (CL Brener); assay: In vivo efficacy, bioluminescent acute T. cruzi infection in BALB/c mice; parameters: species or system Trypanosoma cruzi; settings: 50 mg/kg BID p.o. 5 days
Procedure, shortened: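 Female BALB/c mice, 7–8 weeks old, housed specific-pathogen-free, infected i.p. with 1 × 10³ CL Brener trypomastigotes from SCID mouse blood. The parasites constitutively express the red-shifted luciferase PpyRE9h. From day 14 post-infection (acute peak), mice (n = 3) received test compound orally at 50 mg/kg twice daily for 5 days. Parasite burden was tracked by in vivo bioluminescence imaging against untreated controls through day 18, with animals observed for adverse effects.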

Mouse cassette dosing PK = assay type: in vivo; settings: male, ICR, plasma, iv, 0.1 mg/kg
[5] = single p.o. dose 50 mg/kg, no ABT, 50 mg/kg

CC(C)(Nc1nc(-c2ccccn2)nc2ccccc12)c1ccccn1 [Compound 54, 2-(Pyridin-2-yl)-N-(2-(pyridin-2-yl)propan-2-yl)quinazolin-4-amine]
off-target activity [1]: no known off-target activity with the exception of 5HT-1A antagonism | tolerability (5 days BID p.o.) ([2]; healthy mice, 10, 50, 100 mg/kg BID p.o., 5 days): poor | clearance ([3]; 1 mg/kg): 12.4 mL/min/kg | tolerability (single p.o. dose) [3, 5]: No adverse reactions or compound-related side effects were observed

Fc1ccc(C2CCN(c3nc(-c4ccccn4)nc4ccccc34)C2)cc1 (stereo not shown) [Compound 83, 4-[3-(4-Fluorophenyl)pyrrolidin-1-yl]-2-(pyridin-2-yl)quinazoline]
TcCYP51 inhibitory activity (TcCYP51): no inhibitory activity

c1ccc(-c2nc(N3CCC(c4ccccn4)C3)c3ccccc3n2)nc1 (stereo not shown) [Compound 85, 2-(pyridin-2-yl)-4-(3-(pyridin-2-yl)pyrrolidin-1-yl)quinazoline]
adverse effects during treatment of infected mice [4]: no adverse effects were observed | no-observed-adverse-effect-level (NOAEL) ([2]; BID p.o. 5 days, female mice): 100 mg/kg/dose (BID) | multiday tolerability observations ([2]; female Balb/c mice, 10, 50, 100 mg/kg/dose BID p.o. up to 5 days, 1 animal/group): well tolerated | clearance (Mouse cassette dosing PK): 38.5 mL/min/kg | clearance ([3]; 2 mg/kg): 4.9 mL/min/kg | tolerability (single p.o. dose) ([3]; single dose 12.5 mg/kg p.o. with ABT 50 mg/kg p.o. 2 h prior): adverse tolerability events were observed after the single dose | tolerability (single p.o. dose) ([3]; single dose 12.5 mg/kg p.o. with ABT 50 mg/kg p.o. 2 h prior, listed as 85 + ABT): poor | tolerability (single p.o. dose) [3, 5]: no adverse issues were noted

— article PMC9884087 (Journal of Medicinal Chemistry, 2023)
